Test results published in ChEMBL document CHEMBL1136016, “Synthesis, biological activity, and molecular modeling investigation of new pyrazolo[4,3-e]-1,2,4-triazolo[1,5-c]pyrimidine derivatives as human A(3) adenosine receptor antagonists” (J Med Chem, 2002).

Assays:
[1] = molecular target: Adenosine receptors; A1 & A3 (Homo sapiens) (UniProt P30542+P0DMS8); assay: Selectivity ratio (hA1/hA3); format: protein assay
Adenosine receptor A1 [2] = molecular target: T1, Adenosine receptor A1 (Homo sapiens, UniProt P30542); assay: Displacement of [3H]DPCPX from human Adenosine A1 receptor expressed in CHO cells; format: cell-based
T1 sequence (P30542 whole entry): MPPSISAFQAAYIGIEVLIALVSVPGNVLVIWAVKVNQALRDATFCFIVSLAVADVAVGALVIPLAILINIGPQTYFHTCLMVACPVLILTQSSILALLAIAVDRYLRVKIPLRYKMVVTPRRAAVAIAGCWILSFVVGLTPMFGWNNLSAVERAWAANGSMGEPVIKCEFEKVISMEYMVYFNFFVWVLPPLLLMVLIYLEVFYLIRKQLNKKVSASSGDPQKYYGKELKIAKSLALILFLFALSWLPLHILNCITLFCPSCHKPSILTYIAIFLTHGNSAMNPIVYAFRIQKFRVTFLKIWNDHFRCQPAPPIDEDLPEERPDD
Procedure, shortened: (§1)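 Human recombinant A1 receptor in CHO cell membranes, resuspended in 50 mM Tris HCl pH 7.4. Displacement run 120 min at 25 °C with 1 nM [3H]DPCPX, 50 µg protein per assay, and at least six to eight test concentrations. Nonspecific binding defined with CHA. Bound and free separated on glass-fiber filters; filter radioactivity counted. n = 3-6.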

Adenosine receptor A2b [3] = molecular target: T2, Adenosine receptor A2b (Homo sapiens, UniProt P29275); assay: Displacement of [3H]DPCPX binding at human Adenosine A2B receptor expressed in HEK293 cells; format: cell-based
T2 sequence (P29275 whole entry): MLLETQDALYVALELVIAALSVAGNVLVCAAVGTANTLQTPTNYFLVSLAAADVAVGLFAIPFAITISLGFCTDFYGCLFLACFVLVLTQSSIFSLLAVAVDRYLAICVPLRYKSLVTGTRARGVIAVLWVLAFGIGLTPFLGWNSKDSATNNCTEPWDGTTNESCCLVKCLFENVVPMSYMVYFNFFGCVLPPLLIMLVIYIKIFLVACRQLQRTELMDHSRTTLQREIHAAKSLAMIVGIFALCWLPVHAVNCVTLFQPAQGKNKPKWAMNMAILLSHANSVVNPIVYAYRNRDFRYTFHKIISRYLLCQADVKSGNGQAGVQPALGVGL
Procedure, shortened: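 Membranes from HEK-293 cells with human recombinant A2B receptor. Incubation 60 min at 25 °C in 50 mM Tris HCl, 10 mM MgCl2, 1 mM EDTA, 0.1 mM benzamidine, pH 7.4, with 2 IU/mL adenosine deaminase and 40 nM [3H]DPCPX. At least six to eight test concentrations. Nonspecific binding defined with NECA. n = 3-6.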

Adenosine receptor A3 [4] = molecular target: T3, Adenosine receptor A3 (Homo sapiens, UniProt P0DMS8); assay: Displacement of […] from human Adenosine A3 receptor expressed in CHO cells; format: cell-based
T3 sequence (P0DMS8 whole entry): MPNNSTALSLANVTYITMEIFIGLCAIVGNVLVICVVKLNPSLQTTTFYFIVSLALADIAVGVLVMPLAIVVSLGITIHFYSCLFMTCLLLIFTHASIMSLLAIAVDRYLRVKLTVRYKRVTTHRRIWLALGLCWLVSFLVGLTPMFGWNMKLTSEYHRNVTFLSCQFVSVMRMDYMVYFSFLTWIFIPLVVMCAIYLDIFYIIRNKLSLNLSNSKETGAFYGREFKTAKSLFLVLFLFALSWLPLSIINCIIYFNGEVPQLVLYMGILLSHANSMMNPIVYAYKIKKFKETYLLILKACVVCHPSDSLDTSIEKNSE
Procedure, shortened: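 Membranes of CHO cells stably expressing human A3 receptor (50 µg protein/assay), incubated in duplicate with 1 nM [3H]MRE3008-F20 in 50 mM Tris HCl, 10 mM MgCl2 (pH 7.4) and six to eight ligand concentrations, 120 min at 4 °C. Nonspecific binding was set with 1 µM MRE3008-F20. Separation was by GF/B filtration and scintillation counting; n = 3-6.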

Adenosine receptor A2a [5] = molecular target: T4, Adenosine receptor A2a (Homo sapiens, UniProt P29274); assay: Displacement of [3H]SCH-58261 from human Adenosine A2A receptor expressed in CHO cells; format: cell-based
T4 sequence (P29274 whole entry): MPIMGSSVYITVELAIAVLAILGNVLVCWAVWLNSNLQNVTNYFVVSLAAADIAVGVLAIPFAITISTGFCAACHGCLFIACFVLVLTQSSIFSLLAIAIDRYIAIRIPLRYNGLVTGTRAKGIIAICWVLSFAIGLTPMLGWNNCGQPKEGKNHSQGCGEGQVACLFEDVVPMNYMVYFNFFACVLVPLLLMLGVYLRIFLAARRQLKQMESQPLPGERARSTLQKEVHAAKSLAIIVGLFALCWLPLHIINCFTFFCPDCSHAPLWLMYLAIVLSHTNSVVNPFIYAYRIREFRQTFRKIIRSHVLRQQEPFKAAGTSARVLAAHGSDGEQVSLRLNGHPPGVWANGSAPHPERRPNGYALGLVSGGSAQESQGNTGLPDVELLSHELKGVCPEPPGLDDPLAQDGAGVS
Procedure, shortened: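 Membranes from CHO cells expressing the human receptor (50 µg protein) with [3H]SCH58261 and six to eight competitor concentrations. Incubated 60 min at 25 °C. Nonspecific binding was set with NECA.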

[6] = molecular target: Adenosine receptors; A2b & A3 (Homo sapiens) (UniProt P29275+P0DMS8); assay: Selectivity ratio (h2B/hA3); format: protein assay
Adenosine receptor A1 [7] = molecular target: T1, Adenosine receptor A1; assay: Displacement of [3H]DPCPX from human Adenosine A1 receptor expressed in CHO cells; range 324-475; format: cell-based
Adenosine receptor A3 [8] = molecular target: T3, Adenosine receptor A3; assay: Inhibition of IB-MECA agonist-mediated cAMP production in CHO cell membranes expressing human Adenosine A3 receptor; range 15-44; format: functional, cell-based
Procedure, shortened: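 Human A3-CHO membranes (in 50 mM Tris HCl, 10 mM MgCl2, 1 mM EDTA, pH 7.4) were preincubated for 10 min at 37 °C with 5 µM GTP, 0.5 mM Ro 20-1724 and 2.0 IU/mL adenosine deaminase. IB-MECA (100 nM) or antagonist was then added with 1 mM ATP and forskolin for 10 min. The reaction was stopped by 2 min boiling. cAMP was measured by [3H]cAMP competitive protein binding using beef adrenal binding protein, 150 min at 4 °C.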

Adenosine receptor A2b [9] = molecular target: T2, Adenosine receptor A2b; assay: Displacement of [3H]-DPCPX from human Adenosine A2B receptor expressed in HEK293 cells; range 91-148; format: cell-based
Procedure, shortened: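 Competition binding on membranes of HEK-293 cells carrying recombinant human A2B receptor. Incubation 60 min at 25 °C in 50 mM Tris HCl pH 7.4 with 10 mM MgCl2, 1 mM EDTA, 0.1 mM benzamidine and 2 IU/mL adenosine deaminase. Radioligand 40 nM [3H]DPCPX, at least six to eight test concentrations. NECA defined nonspecific binding. Bound ligand separated on glass-fibre filters and counted; n = 3-6.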

Adenosine receptor A2a [10] = molecular target: T4, Adenosine receptor A2a; assay: Displacement of [3H]SCH-58261 from human Adenosine A2A receptor expressed in HEK293 cells; range 114-179; format: cell-based
Adenosine receptor A3 [11] = molecular target: T3, Adenosine receptor A3; assay: Displacement of [3H]MRE3008-F20 from human Adenosine A3 receptor expressed in HEK cells; range 3.05-3.78; format: cell-based, HEK293
Adenosine receptor A3 [12] = molecular target: T3, Adenosine receptor A3; assay: Inhibition of IB-MECA agonist-mediated cAMP production in CHO cell membranes expressing human Adenosine A3 receptor; range 130-279; format: functional, cell-based
Adenosine receptor A2a [13] = molecular target: T4, Adenosine receptor A2a; assay: Displacement of [3H]SCH-58261 from human Adenosine A2A receptor expressed in HEK293 cells; format: cell-based
Adenosine receptor A3 [14] = molecular target: T3, Adenosine receptor A3; assay: Displacement of [3H]MRE3008-F20 from human Adenosine A3 receptor expressed in HEK cells; range 19-34; format: cell-based, HEK293
Adenosine receptor A1 [15] = molecular target: T1, Adenosine receptor A1; assay: Displacement of [3H]DPCPX from human Adenosine A1 receptor expressed in CHO cells; range 436-810; format: cell-based; procedure, shortened: as §1
Adenosine receptor A2b [16] = molecular target: T2, Adenosine receptor A2b; assay: Displacement of [3H]DPCPX from human Adenosine A2B receptor expressed in HEK293 cells (95% confidence limits); format: cell-based
Procedure, shortened: (§2)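 HEK-293 membranes expressing the human receptor were incubated 60 min at 25 °C. Six to eight test concentrations were used. Nonspecific binding was set with NECA. n = 3-6.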

Adenosine receptor A3 [17] = molecular target: T3, Adenosine receptor A3; assay: biochemical
Adenosine receptor A2a [18] = molecular target: T4, Adenosine receptor A2a; assay: Displacement of [3H]SCH-58261 from human Adenosine A2A receptor expressed in HEK293 cells; range 362-445; format: cell-based
Adenosine receptor A2b [19] = molecular target: T2, Adenosine receptor A2b; assay: Displacement of [3H]DPCPX from human Adenosine A2B receptor expressed in HEK293 cells; range 25-40; format: cell-based; procedure, shortened: as §2
Adenosine receptor A3 [20] = molecular target: T3, Adenosine receptor A3; assay: Displacement of [3H]MRE3008-F20 from human Adenosine A3 receptor expressed in HEK cells; range 2.0-3.1; format: cell-based, HEK293
Adenosine receptor A1 [21] = molecular target: T1, Adenosine receptor A1; assay: Displacement of [3H]DPCPX from human Adenosine A1 receptor expressed in CHO cells; range 552-676; format: cell-based
Procedure, shortened: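 Competition binding on membranes of CHO cells stably expressing human A1 receptor, resuspended in 50 mM Tris HCl pH 7.4. Incubation 120 min at 25 °C with 1 nM [3H]DPCPX, 50 µg protein per assay and at least six to eight test concentrations. CHA defined nonspecific binding. Bound ligand separated on glass-fibre filters and counted; n = 3-6.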

Compound | Ratio [1] | Ki (Adenosine receptor A1 [2]) [nM] | Ki (Adenosine receptor A2b [3]) [nM] | Ki (Adenosine receptor A2a [5]) [nM] | Ratio [6] | other results
CCCn1cc2c(nc(NC(=O)Nc3ccc([N+](=O)[O-])cc3)n3nc(-c4ccco4)nc23)n1 | 1500 | 1210 | 305 | 1110 | 377 | Ki (Adenosine receptor A3 [4]): 0.81 nM
CCn1cc2c(nc(NC(=O)Nc3cccc(Cl)c3)n3nc(-c4ccco4)nc23)n1 | 155 |  |  |  | 93.7 | 
Cn1cc2c(nc(NC(=O)Nc3ccc(Cl)c(Cl)c3)n3nc(-c4ccco4)nc23)n1 | 115 |  |  |  | 34 | Ki (Adenosine receptor A1 [7]): 392 nM; IC50 (Adenosine receptor A3 [8]): 26 nM; Ki (Adenosine receptor A2b [9]): 116 nM; Ki (Adenosine receptor A2a [10]): 143 nM; Ki (Adenosine receptor A3 [11]): 3.4 nM
Cn1cc2c(nc(NC(=O)Nc3ccc(S(=O)(=O)O)cc3)n3nc(-c4ccco4)nc23)n1 | > 400 |  | > 10000 |  | > 400 | IC50 (Adenosine receptor A3 [12]): 190 nM; Ki (Adenosine receptor A2a [13]): 594 nM; Ki (Adenosine receptor A3 [14]): 25 nM; Ki (Adenosine receptor A1 [15]): > 10 µM
CCn1cc2c(nc(NC(=O)Cc3ccccc3)n3nc(-c4ccco4)nc23)n1 | 693 | 714 |  | 335 | 156 | Ki (Adenosine receptor A2b [16]): 161 nM; Ki (Adenosine receptor A3 [17]): 1.03 nM
O=C(Nc1cccc(Cl)c1)Nc1nc2ccc(Cl)cc2c2nc(-c3ccco3)nn12 | 54 |  |  |  | 157 | 
CCCn1cc2c(nc(NC(=O)Nc3ccc(Cl)c(Cl)c3)n3nc(-c4ccco4)nc23)n1 | 244 |  |  |  | 12 | Ki (Adenosine receptor A2a [18]): 401 nM; Ki (Adenosine receptor A2b [19]): 31 nM; Ki (Adenosine receptor A3 [20]): 2.5 nM; Ki (Adenosine receptor A1 [21]): 611 nM
CCCn1cc2c(nc(NC(=O)Nc3cccc(Cl)c3)n3nc(-c4ccco4)nc23)n1 | 33 |  |  |  | 62.6 | 
CCCCn1cc2c(nc(NC(=O)Nc3ccc([N+](=O)[O-])cc3)n3nc(-c4ccco4)nc23)n1 | 1060 | 584 | 52 | 503 | 96 | Ki (Adenosine receptor A3 [4]): 0.55 nM
CCCCn1cc2c(nc(NC(=O)Nc3ccc(OC)cc3)n3nc(-c4ccco4)nc23)n1 | 925 |  |  |  | 946 | 
